pIC50: −log10 of the molar value.

This is an account of results in ChEMBL document CHEMBL4732220, “Design, synthesis and biological evaluation of mono- and bisquinoline methanamine derivatives as potential antiplasmodial agents” (Bioorg Med Chem Lett, 2021).

The test system of series [1] is Plasmodium falciparum. Briefly: Antiplasmodial activity against chloroquine-sensitive Plasmodium falciparum 3D7 assessed as parasite growth inhibition. Type of series: functional, organism-based. An outline of the steps: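 In vitro growth inhibition of P. falciparum 3D7. IC50 reported in µM, with 20 µM as the highest concentration tested.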
A short description of series [2]: Cytotoxicity against human HeLa cells assessed as cell viability at 20 uM relative to control. The class given is cell-based. Particulars: read-out: Activity. An outline of the steps:
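Mammalian HeLa cells incubated with test compound at a single 20 µM concentration. Read-out is the percentage of viable cells remaining after incubation.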

In series [3] the test system is Plasmodium falciparum. Briefly: Antimalarial activity against synchronized ring stage chloroquine-sensitive Plasmodium falciparum assessed as parasite growth inhibition incubated for 48 hrs in presence of 10% human plasma by hypoxanthine assay. Type of series: functional, organism-based.

Take `COc1nc2ccc(C)cc2cc1CN(Cc1ccccn1)Cc1cc2cc(C)ccc2nc1OC`: the pIC50 with Plasmodium falciparum [1] was below 4.70. In series [2], the viability at 20 µM was determined as 93.3%.

For the molecule `COc1nc2ccccc2cc1CN(Cc1ccco1)Cc1cc2cc(C)ccc2nc1Cl`, the negative-log IC50 (pIC50) with Plasmodium falciparum [1] is 4.89. Moreover, in series [2], the viability at 20 µM amounted to 84.4%.

As to `COc1ccc2nc(Cl)c(CN(Cc3ccccn3)Cc3cc4cc(OC)ccc4nc3Cl)cc2c1`, in the series with Plasmodium falciparum [1], the pIC50 was below 4.70. In addition, the viability at 20 µM in series [2] came to 83.8%.

As to `COc1nc2ccc(F)cc2cc1CNCc1cccnc1`, the pIC50 in the series on Plasmodium falciparum [1] is 4.75. Moreover, the viability at 20 µM in series [2] was 97.2%.

`COc1nc2ccc(C)cc2cc1CNCc1cccnc1`: the pIC50 in the series with Plasmodium falciparum [1] is 4.87. Further, in series [2], the viability at 20 µM came to 99.5%.

As for `COc1nc2ccccc2cc1CNCc1cccnc1`, in the series with Plasmodium falciparum [1], the pIC50 is 4.87. The viability at 20 µM in series [2] amounted to 89.9%.

With `COc1ccc2nc(OC)c(CNCc3cccnc3)cc2c1`, in the series on Plasmodium falciparum [1], the pIC50 is 4.89. For the same molecule, the viability at 20 µM in series [2] turned out to be 100%.

Regarding `Clc1nc2ccccc2cc1CNCc1ccccn1`, the pIC50 in the series with Plasmodium falciparum [1] was below 4.70. For the same molecule, the viability at 20 µM in series [2] was 65.6%.

On to `COc1nc2cc(C)cc(C)c2cc1CNCc1cccs1`, for which the pIC50 in the series on Plasmodium falciparum [1] is below 4.70. Besides, the viability at 20 µM in series [2] is 87.5%.

With `COc1ccc2nc(Cl)c(CN(Cc3cccs3)Cc3cc4cc(C)ccc4nc3OC)cc2c1`, the pIC50 with Plasmodium falciparum [1] was 4.87. Moreover, in series [2], the viability at 20 µM turned out to be 103%.

For the molecule `COc1nc2cc(C)cc(C)c2cc1CN(Cc1cccs1)Cc1cc2cc(C)ccc2nc1Cl`, the pIC50 with Plasmodium falciparum [1] was below 4.70. For the same molecule, the viability at 20 µM in series [2] is 86%.

With `COc1nc2ccccc2cc1CNCc1ccccn1`, the pIC50 in the series with Plasmodium falciparum [1] is 5.85. In series [2], the viability at 20 µM is 44.3%.

`COc1nc2cc(C)cc(C)c2cc1CNCc1ccncc1`: the pIC50 in the series with Plasmodium falciparum [1] is 4.92. In series [2], the viability at 20 µM stood at 60.7%.

For the molecule `COc1nc2cc(C)cc(C)c2cc1CN(Cc1cccnc1)Cc1cc2cc(C)ccc2nc1Cl`, in the series with Plasmodium falciparum [1], the pIC50 is 4.91. For the same molecule, the viability at 20 µM in series [2] amounted to 77.6%.

Turning to `COc1nc2ccc(Cl)cc2cc1CNCc1cccnc1`, in the series on Plasmodium falciparum [1], the pIC50 is 4.77. Also, in series [2], the viability at 20 µM turned out to be 100%.

Regarding `Fc1ccc2nc(Cl)c(CN(Cc3ccccn3)Cc3cc4cc(F)ccc4nc3Cl)cc2c1`, in the series on Plasmodium falciparum [1], the pIC50 was 5.01. Also, the viability at 20 µM in series [2] was found to be 98.7%.

`COc1nc2cc(C)cc(C)c2cc1CNCc1ccccn1`: in the series on Plasmodium falciparum [1], the pIC50 is 6.64. Besides, the viability at 20 µM in series [2] came out at 56.7%.

Take `COc1ccc2nc(OC)c(CN(Cc3ccccn3)Cc3cc4cc(OC)ccc4nc3OC)cc2c1`: the negative-log IC50 (pIC50) in the series on Plasmodium falciparum [1] is 5.47. Moreover, the viability at 20 µM in series [2] worked out at 79.5%.

Consider `COc1nc2cc(C)cc(C)c2cc1CNCc1cccnc1`, for which the pIC50 in the series on Plasmodium falciparum [1] was below 4.70. Further, the viability at 20 µM in series [2] stood at 76.7%.

On to `Cc1ccc2nc(Cl)c(CN(Cc3cccnc3)Cc3cc4c(C)cc(C)cc4nc3Cl)cc2c1`, for which, in the series on Plasmodium falciparum [1], the pIC50 is 5.12. Besides, the viability at 20 µM in series [2] is 80.3%.

For `COc1nc2ccccc2cc1CN(Cc1ccccn1)Cc1cc2ccccc2nc1OC`, the pIC50 with Plasmodium falciparum [1] is 5.46. Besides, in series [2], the viability at 20 µM was 89%.

Turning to `C=C[C@H]1CN2CC[C@H]1C[C@H]2[C@H](O)c1ccnc2ccc(OC)cc12` [QUININE], in the series with Plasmodium falciparum [3], the pIC50 was 6.08.

In the case of `COc1nc2ccc(F)cc2cc1CNCc1cccs1`, the pIC50 in the series with Plasmodium falciparum [1] was below 4.70. Besides, in series [2], the viability at 20 µM was 93.5%.

Take `COc1ccc2nc(OC)c(CNCc3cccs3)cc2c1`: the pIC50 in the series with Plasmodium falciparum [1] is below 4.70. In addition, the viability at 20 µM in series [2] was found to be 93.2%.

For the molecule `Oc1ccc2nc(Cl)c(CN(Cc3ccccn3)Cc3cc4cc(O)ccc4nc3Cl)cc2c1`, the pIC50 with Plasmodium falciparum [1] is 5.60. In addition, the viability at 20 µM in series [2] was 88.8%.

Take `Clc1ccc2nc(Cl)c(CN(c3ccccc3)c3nnc(-c4ccccc4)o3)cc2c1`: in the series on Plasmodium falciparum [3], the negative-log IC50 (pIC50) is 7.05.

Take `COc1ccc2nc(Cl)c(CN(Cc3cccs3)Cc3cc4c(C)cc(C)cc4nc3OC)cc2c1`: the pIC50 in the series with Plasmodium falciparum [1] was below 4.70. The viability at 20 µM in series [2] is 85.4%.

For the molecule `COc1nc2ccc(F)cc2cc1CN(Cc1cccnc1)Cc1cc2cc(C)ccc2nc1Cl`, the pIC50 with Plasmodium falciparum [1] is 5.02. Moreover, the viability at 20 µM in series [2] worked out at 92.6%.

Take `Cc1ccc2nc(Cl)c(CN(Cc3ccccn3)Cc3cc4cc(C)ccc4nc3Cl)cc2c1`: the pIC50 in the series on Plasmodium falciparum [1] is below 4.70. For the same molecule, the viability at 20 µM in series [2] was found to be 93%.

Consider `COc1nc2ccccc2cc1CN(Cc1ccccn1)Cc1cc2ccccc2nc1Cl`, for which, in the series on Plasmodium falciparum [1], the pIC50 was below 4.70. Also, the viability at 20 µM in series [2] was determined as 89.9%.

Turning to `COc1nc2cc(C)cc(C)c2cc1CN(Cc1ccccn1)Cc1cc2c(C)cc(C)cc2nc1OC`, the pIC50 in the series on Plasmodium falciparum [1] is 5.55. Moreover, the viability at 20 µM in series [2] was 90.1%.

Consider `COc1nc2ccc(F)cc2cc1CN(Cc1cccs1)Cc1cc2cc(C)ccc2nc1Cl`, for which the pIC50 in the series with Plasmodium falciparum [1] is 4.95. Also, in series [2], the viability at 20 µM came out at 95.2%.

Consider `COc1nc2ccc(C)cc2cc1CNCc1cccs1`, for which the pIC50 with Plasmodium falciparum [1] is below 4.70. In addition, the viability at 20 µM in series [2] was 99.7%.

In the case of `Clc1nc2ccccc2cc1CN(Cc1ccccn1)Cc1cc2ccccc2nc1Cl`, in the series with Plasmodium falciparum [1], the pIC50 was below 4.70. In addition, the viability at 20 µM in series [2] amounted to 90.6%.

With `Clc1nc2ccccc2cc1CNCc1ccncc1`, the pIC50 in the series with Plasmodium falciparum [1] was 5.64. Moreover, the viability at 20 µM in series [2] was found to be 73.7%.

With `COc1nc2ccccc2cc1CNCc1ccco1`, in the series on Plasmodium falciparum [1], the pIC50 is below 4.70. Moreover, the viability at 20 µM in series [2] is 88.9%.

`COc1nc2ccccc2cc1CN(Cc1cccnc1)Cc1cc2cc(C)ccc2nc1Cl`: in the series on Plasmodium falciparum [1], the pIC50 is 5.01. The viability at 20 µM in series [2] was determined as 98.3%.

In the case of `COc1nc2ccccc2cc1CNCc1ccncc1`, the pIC50 with Plasmodium falciparum [1] is 5.68. Moreover, the viability at 20 µM in series [2] was 69.9%.

As for `Cc1cc(C)c2cc(CNCc3cccnc3)c(Cl)nc2c1`, the negative logarithm of the IC50 (pIC50) in the series with Plasmodium falciparum [1] was below 4.70. Besides, the viability at 20 µM in series [2] worked out at 77.2%.

For the molecule `COc1ccc2nc(OC)c(CN(Cc3cccs3)Cc3cc4cc(C)ccc4nc3Cl)cc2c1`, in the series with Plasmodium falciparum [1], the negative-log IC50 (pIC50) was 6.03. For the same molecule, the viability at 20 µM in series [2] turned out to be 99.2%.

As to `COc1nc2ccccc2cc1CNCc1cccs1`, the pIC50 in the series on Plasmodium falciparum [1] was below 4.70. Also, the viability at 20 µM in series [2] came to 89.9%.

In the case of `COc1nc2ccc(C)cc2cc1CN(Cc1cccs1)Cc1cc2cc(C)ccc2nc1Cl`, the pIC50 with Plasmodium falciparum [1] was 4.90. Moreover, the viability at 20 µM in series [2] turned out to be 87.9%.

By pIC50 is commonly meant the negative decadic logarithm of the IC50, by convention in mol/L.
